Reduction data for 33 compounds are collected here from ChEMBL document CHEMBL1121674, “Gastric antisecretory agents. 2. Antisecretory activity of 9-[(aminoalkyl)thio]-9H-xanthenes and 5-[(aminoalkyl)thio]-5H-[1]benzopyrano[2,3-b]pyridines” (1981).

Assay [1] concerns Canis familiaris. In words: Percent reduction of histamine stimulated gastric acid secretion in adult mongrel dog after intravenous administration at 5 mg/kg. The assay is classed as functional, Canis lupus familiaris, Stomach. Put shortly: (§1)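 Heidenhain-pouch mongrel dogs given histamine infusion at 0.4 (μg/kg)/min. Compound given iv 1 h after infusion start. 30-min collections, volume recorded and aliquot titrated for acid. AO = volume × acid concentration, summed for 3 h post-dose and divided by 3-h control AO from the same dog. % inhibition = 100 − percent of control. Usually one dog per compound.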

Assay [2] deals with Canis familiaris. In words: Percent reduction of histamine stimulated gastric acid secretion in adult mongrel dog after peroral administration of compound at 8 mg/kg; Animal vomited upon compound administration. In kind it is functional, organism-based. More on the design: dose 8 mg/kg. To be noted: Canis lupus familiaris, Stomach. A digest of the protocol: (§2)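 Heidenhain-pouch mongrel dogs given histamine infusion at 0.4 (μg/kg)/min. Compound given orally by gavage 1 h after infusion start. 30-min secretions collected and titrated for acid. AO = volume × acid concentration, summed over 3 h after dosing and expressed against 3-h control AO in the same dog. % inhibition = 100 − percent of control. Usually a single dog.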

Another assay concerns Rattus norvegicus. Put plainly: Percent reduction of gastric acid secretion in pylorus ligated rat after intraperitoneal administration at 40 mg/kg. The assay is classed as functional, Stomach. Put shortly: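 Male Charles River CD outbred albino rats, 150-200 g, pylorus ligated; compound dissolved in 2.5% Tween 80 and given ip (0.5 mL/200 g) at ligation. Stomachs removed after 4 h. Gastric content volume recorded, acid titrated with 0.1 N NaOH to pH 7.0, AO in mequiv/4 h. Six rats per compound, eight controls; % inhibition = 100 − 100×(mean test AO/mean control AO); Student's t test.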

In assay [3] the test system is Canis familiaris. Put plainly: Percent reduction of histamine stimulated gastric acid secretion in adult mongrel dog after peroral administration of compound at 8 mg/kg. To be noted: route oral. In kind it is functional, Canis lupus familiaris, Stomach. Put shortly:
as §2

Assay [4] concerns Canis familiaris. In words: Percent reduction of histamine stimulated gastric acid secretion in adult mongrel dog after intravenous administration of compound at 5 mg/kg; stimulated gastric acid secretion. The assay is classed as functional, organism-based. More on the design: dose 5 mg/kg. Conditions: Canis lupus familiaris, Stomach. A digest of the protocol:
as §1

Some results are limits rather than exact numbers.

For the compound `Cl.NCCCSC1c2ccccc2Oc2ccccc21`, the Reduction is recorded as 68% in the assay on Canis familiaris [1], “Animal vomited upon compound administration” in the assay on Canis familiaris [2] and 44% in the assay with Rattus norvegicus.

Regarding `Cc1cccc2c1Oc1ccccc1C2SCCCN.Cl` (stereo not drawn), the Reduction is recorded as 87% in the assay on Canis familiaris [1], “Animal vomited upon compound administration” with Canis familiaris [2] and 71% in the assay with Rattus norvegicus.

Regarding `Cl.c1ccc2c(c1)Oc1ccccc1C2SCCCN1CCCCC1`, the Reduction is recorded as 30% in the assay on Canis familiaris [1] and 88% in the assay on Rattus norvegicus.

Regarding `Cl.NCCCSC1c2ccccc2Oc2ccc(Cl)cc21` (stereo not drawn), the Reduction amounted to 39% in the assay on Canis familiaris [1] and 89% with Rattus norvegicus.

`COc1ccc2c(c1)C(SCCN(C)C)c1ccccc1O2.Cl` (stereo not drawn): the Reduction in the assay with Canis familiaris [1] was under 30%; with Rattus norvegicus, 63%.

Turning to `Cc1cccc2c1Oc1ccccc1C2SCCN1CCCCC1.Cl` (stereo not drawn), the Reduction is reported as under 30% with Canis familiaris [1] and 85% in the assay with Rattus norvegicus.

As to `Cl.NCCCSC1c2ccccc2Oc2cc(Cl)ccc21` (stereo not drawn), the Reduction in the assay with Canis familiaris [1] is reported as under 30%; in the assay on Rattus norvegicus, 79%.

Compound `Cl.c1ccc2c(c1)Oc1ncccc1C2SCCCN1CCOCC1` (stereo not drawn) yielded a Reduction in the assay with Rattus norvegicus of 62%.

Take `COc1ccc2c(c1)Oc1ccccc1C2SCCN1CCCCC1.Cl` (stereo not drawn): the figures for the Reduction in the assay with Canis familiaris [1], in the assay on Canis familiaris [3] and in the assay with Rattus norvegicus were under 58%, under 30% and 47%, respectively.

Consider `Cl.c1ccc2c(c1)Oc1ncccc1C2SCCN1CCOCC1` (stereo not drawn), for which the Reduction with Canis familiaris [1] stood at 66%; with Rattus norvegicus, 64%.

With `Cl.c1ccc2c(c1)Oc1ccccc1C2SCCCN1CCOCC1`, the Reduction was found to be 47% with Canis familiaris [1] and 98% in the assay with Rattus norvegicus.

In the case of `CN(C)CCSC1c2ccccc2Oc2ccc(Cl)cc21.Cl` (stereo not drawn), the Reduction is on record as under 30% in the assay on Canis familiaris [1] and 55% with Rattus norvegicus.

On to `Cl.NCCSC1c2ccccc2Oc2ccc(Cl)cc21` (stereo not drawn), for which the Reduction with Canis familiaris [1] is on record as under 30%; in the assay on Rattus norvegicus it was 74%.

As to `CN/C(=N\CCSCc1nc[nH]c1C)NC#N` [CIMETIDINE], the Reduction in the assay on Canis familiaris [1] came out at 84%; with Canis familiaris [3], 86%; in the assay on Rattus norvegicus, 74%.

Turning to `Cc1cccc2c1Oc1ccccc1C2SCCN1CCOCC1.Cl` (stereo not drawn), the results for the Reduction in the assay with Canis familiaris [1] and in the assay with Rattus norvegicus were under 30% and 71%, respectively.

For `Cl.NCCSC1c2ccccc2Oc2ccccc21`, the Reduction with Canis familiaris [1] was under 30%; in the assay on Rattus norvegicus, 35%.

In the case of `Cl.c1ccc2c(c1)Oc1ncccc1C2SCCN1CCCCC1` (stereo not drawn), the Reduction with Canis familiaris [1] was 63%; with Canis familiaris [3], under 30%; in the assay on Rattus norvegicus, 61%.

Take `Cl.c1ccc2c(c1)Oc1ccccc1C2SCCN1CCOCC1`: the figures for the Reduction in the assay with Canis familiaris [1], in the assay on Canis familiaris [3] and in the assay with Rattus norvegicus were 56%, under 30% and 93%, respectively.

With `Cl.NCCCSC1c2ccccc2Oc2c(Cl)cccc21` (stereo not drawn), the Reduction is listed as 33% in the assay with Canis familiaris [1] and 99% in the assay on Rattus norvegicus.

For the compound `Cc1ccc2c(c1)C(SCCN1CCCCC1)c1ccccc1O2.Cl` (stereo not drawn), the Reduction with Canis familiaris [1] is under 30%; with Rattus norvegicus it was 88%.

On to `COc1ccc2c(c1)C(SCCN1CCCCC1)c1ccccc1O2.Cl` (stereo not drawn), for which the results for the Reduction in the assay on Canis familiaris [1] and with Rattus norvegicus were under 30% and 73%, respectively.

Take `CN(C)CCSC1c2ccccc2Oc2ccccc21.Cl`: the values for the Reduction with Canis familiaris [1] and in the assay on Rattus norvegicus were under 30% and 65%, respectively.

Turning to `Cl.NCCSC1c2ccccc2Oc2ncccc21` (stereo not drawn), the Reduction in the assay on Canis familiaris [1] and in the assay with Rattus norvegicus was under 30% each time.

Take `COc1ccc2c(c1)C(SCCN1CCOCC1)c1ccccc1O2.Cl` (stereo not drawn): the results for the Reduction entry in the assay on Canis familiaris [4] and with Rattus norvegicus were “stimulated gastric acid secretion” and 94%, respectively.

Turning to `COc1ccc2c(c1)Oc1ccccc1C2SCCN1CCOCC1.Cl` (stereo not drawn), the Reduction in the assay with Canis familiaris [1] was 77%; in the assay on Canis familiaris [3], under 30%; with Rattus norvegicus it was 44%.

Turning to `Cl.c1ccc2c(c1)Oc1ccccc1C2SCCN1CCCCC1`, the Reduction with Canis familiaris [1] is given as under 30%; in the assay with Rattus norvegicus it was 98%.

Turning to `Cl.Clc1ccc2c(c1)Oc1ccccc1C2SCCN1CCOCC1` (stereo not drawn), the Reduction with Canis familiaris [1] is on record as 39%; in the assay with Rattus norvegicus it was 70%.

Regarding `Cc1ccc2c(c1)C(SCCN1CCOCC1)c1ccccc1O2.Cl` (stereo not drawn), the values for the Reduction in the assay on Canis familiaris [1] and with Rattus norvegicus were 50% and 93%, respectively.

`Cc1ccc2c(c1)C(SCCCN)c1ccccc1O2.Cl` (stereo not drawn): the Reduction is 80% with Canis familiaris [1], under 50% in the assay on Canis familiaris [3] and 100% in the assay with Rattus norvegicus.

`Cl.Clc1ccc2c(c1)Oc1ccccc1C2SCCN1CCCCC1` (stereo not drawn): the Reduction is under 30% with Canis familiaris [1] and 80% in the assay with Rattus norvegicus.

As to `CN(C)CCSC1c2ccccc2Oc2ncccc21.Cl` (stereo not drawn), the Reduction in the assay on Canis familiaris [1] is on record as under 30%; in the assay with Rattus norvegicus it was 79%.

Consider `Cl.Clc1cccc2c1Oc1ccccc1C2SCCN1CCOCC1` (stereo not drawn), for which the Reduction in the assay on Canis familiaris [1] is 42%; in the assay on Rattus norvegicus, 86%.

In the case of `Cl.Clc1cccc2c1Oc1ccccc1C2SCCN1CCCCC1` (stereo not drawn), the Reduction with Canis familiaris [1] was determined as 44%; in the assay with Rattus norvegicus, 87%.
